Measurements published in ChEMBL document CHEMBL1123656, “Synthesis and antitumor activity of tropolone derivatives. 4” (1987).

What was measured:
Format in all cases: functional, Mus musculus
P388 [1] = assay: Compound was evaluated for activity against P388 leukemia, at an intraperitoneal dose of 25 mg/kg
Summary of the method: (§1)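 Mice bearing P388 leukemia were given the compound intraperitoneally, with activity read out as T/C (%). The full protocol is cited to earlier work.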

P388 [2] = assay: Compound was evaluated for activity against P388 leukemia, at an intraperitoneal dose of 12.5 mg/kg; summary of the method: as §1
P388 [3] = assay: Compound was evaluated for activity against P388 leukemia, at an intraperitoneal dose of 50 mg/kg; summary of the method: as §1
P388 [4] = assay: Compound was evaluated for activity against P388 leukemia, at an intraperitoneal dose of 200 mg/kg; summary of the method: as §1
P388 [5] = assay: Compound was evaluated for activity against P388 leukemia, at an intraperitoneal dose of 100 mg/kg; summary of the method: as §1
P388 [6] = assay: Compound was evaluated for activity against P388 leukemia, at an intraperitoneal dose of 400 mg/kg; summary of the method: as §1
P388 [7] = assay: Compound was evaluated for activity against P388 leukemia, at an intraperitoneal dose of 20 mg/kg; summary of the method: as §1
P388 [8] = assay: Compound was evaluated for activity against P388 leukemia, at an intraperitoneal dose of 6.3 mg/kg; summary of the method: as §1
P388 [9] = assay: Compound was evaluated for activity against P388 leukemia, at an intraperitoneal dose of 3.1 mg/kg; summary of the method: as §1
P388 [10] = assay: Compound was evaluated for activity against P388 leukemia, at an intraperitoneal dose of 10 mg/kg; summary of the method: as §1
P388 [11] = assay: Compound was evaluated for activity against P388 leukemia, at an intraperitoneal dose of 5 mg/kg; summary of the method: as §1

Row | SMILES | T/C (P388 [1]) [%] | T/C (P388 [2]) [%] | T/C (P388 [3]) [%] | T/C (P388 [4]) [%] | T/C (P388 [5]) [%] | also measured
1 | COc1ccc(C(c2ccc(C(C)C)cc(=O)c2O)c2ccc3ccccc3c2O)cc1 (configuration not stated) | 125 | 105 | 108 | – | – | –
2 | COc1ccc(C(C2=C(C)C(=O)c3ccccc3C2=O)c2ccc(C(C)C)cc(=O)c2O)cc1 (configuration not stated) | – | – | – | 131 | 114 | T/C (P388 [6]): 72%
3 | COc1ccc(C(c2ccc(C(C)C)cc(=O)c2O)c2c(O)c(C(=O)O)cc3ccccc23)cc1 (configuration not stated) | – | – | – | 0 | 141 | T/C (P388 [7]): 106%
4 | COc1ccc(C(c2cc(C(C)(C)C)ccc2O)c2ccc(C(C)C)cc(=O)c2O)cc1 (configuration not stated) | 116 | – | 116 | – | 120 | –
5 | COc1ccc(C(c2ccc(C(C)C)cc(=O)c2O)c2ccc3cccnc3c2O)cc1 (configuration not stated) | – | 141 | – | – | – | T/C (P388 [8]): 151%; T/C (P388 [9]): 144%
6 | COc1ccc(C(c2ccc(C(C)C)cc(=O)c2O)c2c(O)cc3oc(-c4ccccc4)cc(=O)c3c2O)cc1 (configuration not stated) | 127 | – | – | 148 | 136 | –
7 | COc1ccc(C(c2cc(O)ccc2O)c2ccc(C(C)C)cc(=O)c2O)cc1 (configuration not stated) | 142 | 128 | 128 | – | – | –
8 | COc1ccc(C(c2ccc(C(C)C)cc(=O)c2O)c2c(O)oc3ccccc3c2=O)cc1 (configuration not stated) | – | – | – | – | – | T/C (P388 [10]): 117%; T/C (P388 [7]): 127%; T/C (P388 [11]): 128%
9 | COc1ccc(C(C2=C(O)C(=O)c3ccccc3C2=O)c2ccc(C(C)C)cc(=O)c2O)cc1 (configuration not stated) | – | – | 0 | – | – | T/C (P388 [7]): 129%; T/C (P388 [11]): 108%
10 | CCOC(c1ccc(OC)cc1)c1ccc(C(C)C)cc(=O)c1O (configuration not stated) | – | – | – | – | 148 | –
11 | COc1ccc(C(c2ccc(C(C)C)cc(=O)c2O)C2Oc3c(Cl)c(OC)cc(OC)c3C2=O)cc1 (configuration not stated) | 117 | – | 109 | – | 130 | –
12 | COc1ccc(C(c2cc(C(C)(C)C)cc(O)c2O)c2ccc(C(C)C)cc(=O)c2O)cc1 (configuration not stated) | 127 | 110 | 168 | – | – | –
13 | COc1ccc(C(c2ccc(O)cc2O)c2ccc(C(C)C)cc(=O)c2O)cc1 (configuration not stated) | – | – | 98 | 136 | 104 | –
